# An excerpt weighted towards active compounds, which were near 5.7% of everything screened.
# T cruzi inh = blocks replication of Trypanosoma cruzi; T. cruzi beta-gal in NIH3T3, luminescence, 90 h; 1.4% of 300,000 active; AID 1885; inhibition, % (test concentration not listed);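 active means mean inhibition across valid replicates above about 55%, limit read from the data; inconclusive means mean below that limit but half or more replicates reach it; inactive means mean below it, under half of replicates reach it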;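 further: signal also drops with host cell toxicity which is not excluded here; 0% = plate median of DMSO wells and 100% = zero luminescence signal; higher percent means less beta-gal luminescence so fewer parasites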
#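 System: Mouse NIH/3T3 fibroblasts infected with β-gal-expressing T. cruzi Tulahuen C4 | Quantity: NIH/3T3 cells, 5,000 per well | Reagent: 5000 reporter trypomastigotes per well | Dosing: Compound pinned at 50 nL/well, DMSO | Schedule: 3 h host attachment, then at least 90 h co-culture | Detection: GalScreen luminescence, 60 min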
# Beta cell apopt = beta cell apoptosis inhibition; AID 435005; INS-1E cytokine-induced death, ATP luminescence, 48 h; percent of positive-control rescue, neutral wells zero; 0.8% of 300,000 active; protection from apoptosis, % (concentration not given with the values);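 active means Every replicate reaches about 75%, or at least half do and their mean reaches it too, limit read from the data; inconclusive means At least half of replicates reach the limit but their mean does not; inactive means Under half of replicates reach the limit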;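 further: 0% = cytokine-treated negative control wells and 100% = positive control rescue; higher means more ATP so stronger rescue from cytokine killing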
# Calb FLC = C. albicans growth modulation with fluconazole | growth inhibition, % (concentration not given with the values) | 0.57% of 300,000 active | C. albicans CaCi-2 + fluconazole, Alamar Blue growth, 48 h;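 active means growth inhibition above about 58% in most replicates, limit read from the data, passing the limit was not always enough; inconclusive means exactly half the replicates above a set limit; inactive means most replicates below a set limit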;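 further: all wells also contain fluconazole at 8 µg/ml as a sub-toxic cotreatment; 0% = median of DMSO wells and 100% = median of geldanamycin control wells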
# CSC inhib = blocks cancer stem cells | cancer stem cell-like cells viability, luminescence | 1.1% of 300,000 active | inhibition, % at 7.5 µM; in the data active means inhibition above about 75%; inconclusive means no clear call, values can overlap the other calls; tested in HMLE shEcad cells
# Mdm2-MdmX inh = inhibitors of human Mdm2/MdmX interaction; inhibition, % at 8 µM; 3% of 330,000 active; O15151+Q00987; SaOS-2 split-luciferase Mdm2/MdmX complementation, luminescence;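 active means inhibition of at least 50% at 8 µM in the primary screen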
# Target sequence (O15151 whole entry, looked up): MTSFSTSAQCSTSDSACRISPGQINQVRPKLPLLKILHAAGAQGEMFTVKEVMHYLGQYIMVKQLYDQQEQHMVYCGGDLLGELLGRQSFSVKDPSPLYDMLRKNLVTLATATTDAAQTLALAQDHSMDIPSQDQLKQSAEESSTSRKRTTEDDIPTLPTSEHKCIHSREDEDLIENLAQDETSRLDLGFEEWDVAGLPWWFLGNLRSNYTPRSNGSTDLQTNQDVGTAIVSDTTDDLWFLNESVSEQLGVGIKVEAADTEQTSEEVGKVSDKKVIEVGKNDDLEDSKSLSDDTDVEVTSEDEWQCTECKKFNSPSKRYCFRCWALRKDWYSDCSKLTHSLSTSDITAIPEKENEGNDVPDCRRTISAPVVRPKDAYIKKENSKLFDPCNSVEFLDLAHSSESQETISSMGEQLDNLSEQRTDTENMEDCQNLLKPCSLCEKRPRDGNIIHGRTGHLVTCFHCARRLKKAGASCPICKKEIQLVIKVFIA
# Target sequence (Q00987 whole entry, looked up): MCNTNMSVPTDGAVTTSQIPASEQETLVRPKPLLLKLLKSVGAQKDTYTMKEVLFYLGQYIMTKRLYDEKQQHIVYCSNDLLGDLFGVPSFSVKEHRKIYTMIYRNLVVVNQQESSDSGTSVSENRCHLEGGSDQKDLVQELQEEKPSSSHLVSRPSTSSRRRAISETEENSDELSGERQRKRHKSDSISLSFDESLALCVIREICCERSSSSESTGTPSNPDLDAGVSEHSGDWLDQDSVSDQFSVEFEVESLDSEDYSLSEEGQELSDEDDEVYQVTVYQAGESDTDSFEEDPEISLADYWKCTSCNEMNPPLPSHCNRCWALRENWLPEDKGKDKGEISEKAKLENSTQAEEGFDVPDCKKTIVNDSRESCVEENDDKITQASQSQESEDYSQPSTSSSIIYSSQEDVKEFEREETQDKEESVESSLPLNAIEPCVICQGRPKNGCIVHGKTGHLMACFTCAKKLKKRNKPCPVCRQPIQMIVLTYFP
# SKKanGAS inh = blocks kanamycin growth of S. pyogenes SKKanGAS strain; inhibition, % at 7.5 µM; AID 1662; BacTiter-Glo, 6 h; 1.3% of 300,000 active;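 active means mean replicate score, as percent of positive control median, at least 50; inconclusive means mean below 50 but one replicate at or above 50; inactive means mean and every replicate below 50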;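 further: strain carries kanamycin resistance gene driven by streptokinase promoter and grows in 40 µg/ml kanamycin; loss of luminescence reflects streptokinase promoter inhibition or plain growth inhibition; 0% = median of DMSO wells and 100% = positive control at its reference dose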
# Mdm2-MdmX conf = confirmation of human Mdm2/MdmX interaction inhibitors; shares compounds with Mdm2-MdmX inh; Mdm2-MdmX binding, luminescent assay; inhibition, % at 8 µM; 55% of 10,000 active; AID 489028; in the data active means inhibition above about 40%
# FLuc counter = full-length luciferase inhibition in Mdm2/MdmX counter-screen; SaOS-2 full-length luciferase counterscreen, luminescence; inhibition, % at 8 µM; 77% of 6,200 active; shares compounds with Mdm2-MdmX inh;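 active means mean inhibition at 8 µM reaching about 37%, which flags the compound as non-specific, limit read from the data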;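 further: p53-null SaOS-2 cells with luciferase driven by a doxycycline-inducible promoter; compound on cells about two nights before reading with doxycycline added after day one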
# * = called active by the depositor; u = inconclusive; x = no result shown.
SMILES,T cruzi inh,Beta cell apopt,Calb FLC,CSC inhib,Mdm2-MdmX inh,SKKanGAS inh,Mdm2-MdmX conf,FLuc counter
COc1ccc(CCC(=O)NCc2cn3ccccc3n2)cc1,0.3,-0.6,-0.5,-11.8,0.9,-5.6,x,x
COc1ccccc1C(=O)NNC1=C(C(=O)C(F)(F)F)CCC1,-9.2,10.0,10.9,-1.8,69.7*,2.2,58.0*,72.4*
CC(C)(C)c1ccc(-c2nc(N)nc(N)n2)cc1,-17.5,-4.3,-6.6,-11.5,4.2,-3.0,x,x
Cc1ccccc1C(=O)O/N=C(\N)Cc1cccs1,50.9,x,9.9,-3.5,100.3*,-6.2,91.6*,114.5*
COCCOC1CCN(C(=O)C2CCC(=O)N(CCc3ccccc3)C2)CC1 (stereo not given),-9.7,-1.5,1.1,13.7,13.1,-12.3,x,x
COc1cc(-c2cc(C(=O)Nc3ccc(C)c(S(=O)(=O)N4CCOCC4)c3)c3ccccc3n2)cc(OC)c1OC,x,-19.8,x,15.2,52.1*,x,39.4,73.0*
O=C(Oc1ccc2ccccc2c1Br)N1CCCCCC1,21.1,8.7,3.5,-17.2,58.6*,28.1,41.8*,149.9*
N#CC1(NC(=O)CN2C(=O)c3ccccc3C2=O)CCCCC1,x,3.2,x,-1.3,-24.8,x,x,x
CCOC(=O)c1c(C)[nH]c(C)c1S(=O)(=O)N(C)CC(=O)NCc1ccc(F)cc1,-9.2,x,1.5,-21.0,21.3,-0.8,x,x
COc1cccc(CN2CC(C(=O)NCc3ncc(C)[nH]3)CCC2=O)c1 (stereo not given),-14.2,-3.1,-21.2,-8.5,18.1,-2.0,x,x
O=c1c2cc(Br)ccc2nc(-c2cccc(C(F)(F)F)c2)n1O,-7.5,7.4,90.3*,13.9,55.5*,111.1*,42.1*,29.9
Cc1cc(C)c2c(n1)nn1c(N3CCN(c4ccccc4C)CC3)cc(C)nc21,x,-5.8,x,-8.8,64.1*,x,14.3,x
COc1ccc(C(C(=O)NC2CCCC2)N(C(=O)c2snc(-c3ccc(F)cc3)c2N)c2ccccc2)cc1 (stereo not given),-13.5,1.9,u,9.8,29.3,12.4,x,x
Cc1ccc(C(C)C)c(OCC(=O)NC(=S)Nc2ccccc2N2CCOCC2)c1,12.3,3.2,x,67.2,39.6,-13.5,x,x
O=C(/C=C/c1c(F)cccc1Cl)Nc1ncccn1,-53.7,-0.3,1.8,2.1,-52.6,2.4,x,x
CCN1CCN(Cc2ccc(NC(=O)c3ccc(C)c(NC(=O)c4ccno4)c3)cc2C(F)(F)F)CC1,38.1,-2.0,-8.8,-11.4,63.2*,-3.1,42.6*,56.7*
S=c1[nH]nc(COc2ccccc2)n1/N=C/C=C/c1ccccc1,-3.5,-0.7,57.1,-8.2,-5.4,-11.6,x,x
O=S(=O)(c1ccsc1)N1CC=C(c2ccccc2)CC1,14.8,-4.6,-2.2,-24.4,21.4,-6.7,x,x
CCn1c(SCC(=O)N2CCC(C)CC2)nc2c(c1=O)SC(C)C2 (stereo not given),-14.9,-0.7,-6.5,-14.5,3.6,-1.3,x,x
COc1cc2c3nnc(-c4ccc(F)cc4)c-3cn(Cc3cccc(F)c3)c2cc1OC,0.6,-1.9,x,5.9,89.2*,x,100.2*,50.4*
CN=C1S/C(=C\c2cc(C)n(-c3ccccc3F)c2C)C(=O)N1C,3.9,23.1,52.7,15.5,55.6*,34.6,39.5,99.6*
O=C(Nc1ccccc1Cc1ccccc1)c1ccccc1F,-4.0,-4.4,-3.6,-31.3,-19.3,6.5,x,x
Cc1nc(SCc2nc3c(C)cccc3[nH]2)c2oc3ccccc3c2n1,x,6.7,x,x,2.5,x,x,x
Nc1nc2c(ncn2[C@H]2C[C@H](O)[C@@H](CO)O2)c(=O)[nH]1,-4.7,2.6,-3.2,-1.4,1.8,-1.9,x,x
CC(=O)Nc1cccc(/C(C)=N/N2C(C)CCCC2C)c1 (stereo not given),-6.8,x,-7.5,x,-0.5,-4.0,x,x
SMILES,T cruzi inh,Beta cell apopt,Calb FLC,CSC inhib,Mdm2-MdmX inh,SKKanGAS inh,Mdm2-MdmX conf,FLuc counter
CCn1c(CC(=O)Nc2ccc(C)c(Cl)c2)nnc1SCc1ccc(Cl)c(Cl)c1,-16.5,-1.9,5.5,-7.9,-6.8,-3.9,x,x
CCOC(=O)c1c(NC(=O)COc2cccc3c2CCN(CC)C3=O)sc2c1CCC2,1.4,-3.1,-3.9,-1.2,59.9*,8.5,18.6,x
Cc1ccc(Nc2nc(N)nc(CCl)n2)c(C)c1,57.4*,-3.4,-7.4,2.0,95.5*,44.0,100.1*,53.4*
COc1ccc(/C(C)=N/NC(=O)c2nnn(-c3nonc3N)c2CN(C)c2ccccc2)cc1,4.2,15.5,x,-3.9,50.1*,-2.0,1.9,x
Cc1ccc2oc(=O)c3cc(C(=O)NCCCN4CC(C)CC(C)C4)sc3c2c1 (stereo not given),15.1,5.5,-5.1,10.7,50.4*,3.3,16.9,x
CC(C)(C)c1csc(NNC(=O)c2ccc(Br)cc2)n1,42.2,18.2,-15.6,61.3,64.4*,61.1*,21.9,x
COc1cc2ccccc2cc1C(=O)N(CCN(C)C)c1nc2ccc(C)cc2s1,46.4,21.3,-3.4,-8.4,68.2*,4.6,56.0*,44.7*
C/C=C(\C)C(=O)N1CCC(C(=O)c2ccccc2)CC1,-7.3,x,-6.1,x,-0.3,3.8,x,x
Cc1ccc(Nc2ccc3nonc3c2[N+](=O)[O-])cc1,7.0,-7.1,-32.3,-15.2,-8.9,-1.9,x,x
COC(CN(C(=O)CCl)C(C(=O)NC1CCCCC1)c1ccccc1C)OC (stereo not given),-8.4,5.0,3.8,-16.9,82.9*,5.5,61.6*,43.8*
COC(=O)c1ccc(CN2CCCC(CNC(=O)Cc3ccc(OC)cc3)C2)cc1 (stereo not given),39.7,x,1.7,-1.9,10.7,3.0,x,x
CC1=NOC(=O)/C1=C/c1ccc(-c2ccc(Cl)cc2)o1,x,72.6,x,26.0,99.6*,x,48.1*,16.6
COc1cc(OC)c2c(-c3cccc(-c4ccc(OC)c(OC)c4)c3)cc(=O)oc2c1,x,x,x,x,62.7*,x,52.4*,86.2*
Cn1cnc2cc(NCc3ccc(Cl)cc3)ccc21,-9.4,-0.1,-19.9,-8.9,-58.1,8.3,x,x
Nc1ncc(-c2nnnn2-c2ccc(Cl)cc2)c(-c2ccc(Cl)cc2)n1,1.5,11.4,6.2,58.2,57.0*,-2.0,68.0*,45.7*

# From PubChem BioAssay
